# According to ChEMBL document CHEMBL2396616, “Development and characterization of a promising fluorine-18 labelled radiopharmaceutical for in vivo imaging of fatty acid amide hydrolase” (Bioorg Med Chem, 2013):
# Assays:
# [1] = biological target: T1, Fatty-acid amide hydrolase 1 (Rattus norvegicus, UniProt P97612); assay: Inhibition of FAAH in rat brain homogenates using [3H]anandamide as substrate preincubated for 60 mins by liquid scintillation spectroscopy
# T1 sequence (P97612 whole entry): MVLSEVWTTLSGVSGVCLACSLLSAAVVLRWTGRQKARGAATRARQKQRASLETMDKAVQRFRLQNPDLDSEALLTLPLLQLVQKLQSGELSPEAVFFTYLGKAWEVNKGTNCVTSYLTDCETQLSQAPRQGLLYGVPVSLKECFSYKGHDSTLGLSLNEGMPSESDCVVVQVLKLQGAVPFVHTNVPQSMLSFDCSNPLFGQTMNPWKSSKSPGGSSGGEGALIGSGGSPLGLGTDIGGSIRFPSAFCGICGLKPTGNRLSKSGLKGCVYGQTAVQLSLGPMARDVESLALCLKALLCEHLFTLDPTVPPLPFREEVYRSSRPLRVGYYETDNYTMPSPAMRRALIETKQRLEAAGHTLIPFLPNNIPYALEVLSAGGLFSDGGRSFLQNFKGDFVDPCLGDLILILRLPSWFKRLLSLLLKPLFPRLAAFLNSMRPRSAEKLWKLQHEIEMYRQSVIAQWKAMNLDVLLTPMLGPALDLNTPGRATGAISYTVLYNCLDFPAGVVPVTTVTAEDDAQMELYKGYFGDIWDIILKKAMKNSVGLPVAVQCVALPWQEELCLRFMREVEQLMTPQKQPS
# [2] = Drug uptake in Sprague-Dawley rat thalamic nuclei at 0.7 to 0.8 nmol/kg, iv after 40 mins by autoradiography analysis; type: ADME, organism-based; conditions: in vivo
# Summary of the method: (§1)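 Male Sprague-Dawley rats (310–330 g) got 45–55 MBq radiotracer (0.7–0.8 nmol/kg) by tail vein. Pretreated 40 min earlier with vehicle (5% Tween80/saline) or PF-04457845 0.5 mg/kg ip. Killed 40 min post-injection. Brains frozen, cut into 20-μm coronal sections at −20°C, dried, exposed to film for 6 days.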
# Hippocampus [3] = assay: Drug uptake in Sprague-Dawley rat hippocampus at 0.7 to 0.8 nmol/kg, iv after 40 mins by autoradiography analysis in presence of FAAH inhibitor PF-04457845; type: ADME, organism-based; conditions: in vivo; summary of the method: as §1
# [4] = Drug metabolism in human plasma after 30 mins; type: ADME, cell-free; conditions: read-out: Drug metabolism
# Summary of the method: (§2)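 Radiotracer incubated in vitro in rat or human plasma for 30 min at ambient temperature. Decomposition assessed by radio-HPLC.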
# [5] = Irreversible biodistribution in iv dosed rat brain parenchyma after 2 to 40 mins by gamma counting in presence of FAAH inhibitor URB597; type: ADME, organism-based; conditions: in vivo
# Summary of the method: (§3)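 After tail-vein radiotracer, rats (n=4–6/group) killed at 2, 10 or 40 min. Whole brain rinsed in saline and homogenised in cold 80% acetonitrile/0.01% aq HCl. Centrifuged and extracted three times in total. Pooled supernatant (unbound) and pellet (bound) counted separately. […] Mean ± SD.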
# [6] = Drug uptake in Sprague-Dawley rat cerebellar cortex at 0.7 to 0.8 nmol/kg, iv after 40 mins by autoradiography analysis in presence of FAAH inhibitor PF-04457845; type: ADME, organism-based; conditions: in vivo; summary of the method: as §1
# [7] = Drug uptake in Sprague-Dawley rat amygdaloid nuclei at 0.7 to 0.8 nmol/kg, iv after 40 mins by autoradiography analysis; type: ADME, organism-based; conditions: in vivo; summary of the method: as §1
# Cortex [8] = assay: Drug uptake in Sprague-Dawley rat cortex at 0.7 to 0.8 nmol/kg, iv after 40 mins by autoradiography analysis; type: ADME, organism-based; conditions: in vivo; summary of the method: as §1
# Cortex [9] = assay: Drug uptake in Sprague-Dawley rat cortex at 0.7 to 0.8 nmol/kg, iv after 40 mins by autoradiography analysis in presence of FAAH inhibitor PF-04457845; type: ADME, organism-based; conditions: in vivo; summary of the method: as §1
# [10] = Drug uptake in Sprague-Dawley rat thalamic nuclei at 0.7 to 0.8 nmol/kg, iv after 40 mins by autoradiography analysis in presence of FAAH inhibitor PF-04457845; type: ADME, organism-based; conditions: in vivo; summary of the method: as §1
# Plasma [11] = assay: Drug metabolism in rat plasma after 10 mins; type: ADME, cell-free
# Summary of the method: (§4)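 Rats given radiotracer iv, killed at 10 min. Trunk blood taken into heparin, plasma separated and acidified with 10% v/v acetic acid. Plasma and brain homogenate extracts analysed directly by reverse-phase radio-HPLC for parent vs metabolites.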
# Hypothalamus [12] = assay: Biodistribution in rat brain hypothalamus at < 1 nmol/kg, iv after 40 mins by gamma counting; type: ADME, organism-based; conditions: in vivo
# Summary of the method: (§5)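 [18F]radiotracer, 3–4 MBq (0.2–1 nmol/kg), given by tail vein in 0.3 mL 10% ethanol/citrate buffer pH 6 to restrained conscious rats. Decapitation at set times. Regions excised, blotted, weighed. Gamma counting decay-corrected to injection against injected-dose standards. Reported as SUV (%ID/g […] body weight kg), mean ± SD, n=4/group. Blocked groups vs vehicle by Student's t test.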
# [13] = Drug uptake in Sprague-Dawley rat amygdaloid nuclei at 0.7 to 0.8 nmol/kg, iv after 40 mins by autoradiography analysis in presence of FAAH inhibitor PF-04457845; type: ADME, organism-based; conditions: in vivo; summary of the method: as §1
# [14] = Irreversible biodistribution in iv dosed rat brain parenchyma after 10 mins by gamma counting; type: ADME, organism-based; conditions: in vivo; summary of the method: as §3
# Hippocampus [15] = assay: Drug uptake in Sprague-Dawley rat hippocampus at 0.7 to 0.8 nmol/kg, iv after 40 mins by autoradiography analysis; type: ADME, organism-based; conditions: in vivo; summary of the method: as §1
# Brain [16] = assay: Biodistribution in rat brain at < 1 nmol/kg, iv after 2 to 40 mins by gamma counting in presence of FAAH inhibitor PF-04457845; type: ADME, organism-based; conditions: in vivo; summary of the method: as §5
# Cortex [17] = assay: Biodistribution in rat brain cortex at < 1 nmol/kg, iv after 2 mins by gamma counting; type: ADME, organism-based; conditions: in vivo; summary of the method: as §5
# [18] = Irreversible biodistribution in iv dosed rat brain parenchyma after 2 mins by gamma counting; type: ADME, organism-based; conditions: in vivo; summary of the method: as §3
# [19] = Drug metabolism in rat brain after 10 mins; type: ADME, tissue-based; conditions: read-out: Drug metabolism; summary of the method: as §4
# Hypothalamus [20] = assay: Biodistribution in rat brain hypothalamus at < 1 nmol/kg, iv after 2 mins by gamma counting; type: ADME, organism-based; conditions: in vivo; summary of the method: as §5
# [21] = Irreversible biodistribution in iv dosed rat brain parenchyma after 40 mins by gamma counting; type: ADME, organism-based; conditions: in vivo; summary of the method: as §3
# Cortex [22] = assay: Biodistribution in rat brain cortex at < 1 nmol/kg, iv after 40 mins by gamma counting; type: ADME, organism-based; conditions: in vivo; summary of the method: as §5
# Brain [23] = assay: Biodistribution in rat brain at < 1 nmol/kg, iv after 2 to 40 mins by gamma counting in presence of FAAH inhibitor URB597; type: ADME, organism-based; conditions: in vivo; summary of the method: as §5
# Cortex [24] = assay: Drug uptake in Sprague-Dawley rat cerebellar cortex at 0.7 to 0.8 nmol/kg, iv after 40 mins by autoradiography analysis; type: ADME, organism-based; conditions: in vivo; summary of the method: as §1
# Plasma [25] = assay: Drug metabolism in rat plasma after 30 mins; type: ADME, cell-free; conditions: 0.5 h; summary of the method: as §2
smiles,measurement,setting,value
O=C(NCCCCCF)Oc1cccc(C2=NCCO2)c1,IC50,[1],0.82 nM
O=C(NCCCCC[18F])Oc1cccc(C2=NCCO2)c1,Drug uptake,[2],Active
same,Drug uptake,Hippocampus [3],Not Active
same,metabolised at 0.5 h,[4],< 5%
same,Drug uptake,[5],24%
same,Drug uptake,[6],Not Active
same,Drug uptake,[7],Active
same,Drug uptake,Cortex [8],Active
same,Drug uptake,Cortex [9],Not Active
same,Drug uptake,[10],Not Active
same,Drug metabolism,Plasma [11],> 95%
same,SUV,Hypothalamus [12],1.59
same,Drug uptake,[13],Not Active
same,Drug uptake,[14],94%
same,Drug uptake,Hippocampus [15],Active
same,Drug uptake,Brain [16],Not Active
same,SUV,Cortex [17],3.9
same,Drug uptake,[18],91%
same,metabolised at 10 min,[19],50%
same,SUV,Hypothalamus [20],1.74
same,Drug uptake,[21],90%
same,SUV,Cortex [22],4.55
same,Drug uptake,Brain [23],Not Active
same,Drug uptake,Cortex [24],Active
same,Drug metabolism,Plasma [25],> 50%
